These results are taken from ChEMBL document CHEMBL1255269 (Antimicrob Agents Chemother, 2008).

Activity calls are given as the source filed them. The rule behind the calls is not given here.

The nature of data set [1]: Volume of distribution in pigeon at 30 mg/kg, iv by naive pooling approach. Format: ADME, organism-based. As to conditions: columba livia, in vivo. On the set-up: dose 30 mg/kg, route intravenous. The method in brief: (§1)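 Crossover design, one week apart, 24 homing pigeons. […] Blood taken at 0.25–8 h, six samples per time point; plasma assayed by HPLC-UV (linear 0.05–20 μg/ml). Data fitted by naive pooling, iv biexponential and oral triexponential two-compartment models, plus nonlinear mixed-effects modelling; F derived from mean AUC0–∞.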

A short description of data set [2]: Mean residence time in pigeon at 30 mg/kg, iv by naive pooling approach. Format: ADME, organism-based. As to conditions: columba livia, in vivo, read-out: Time. Details: dose 30 mg/kg, route intravenous. The method in brief:
as §1

Data set [3] in a line: Half life at beta phase in pigeon at 30 mg/kg, iv by naive pooling approach. As to conditions: columba livia, in vivo. Format: ADME, organism-based. Details: dose 30 mg/kg, route intravenous. The method in brief: as §1
Data set [4] is described as follows: Half life at beta phase in pigeon at 30 mg/kg, po by naive pooling approach. Format: ADME, organism-based. Details: dose 30 mg/kg, route oral. As to conditions: columba livia, in vivo. In a few lines: as §1
Data set [5] can be described thus: Oral bioavailability in pigeon at 30 mg/kg, po by naive pooling approach. Format: ADME, organism-based. As to conditions: columba livia, in vivo. In a few lines: as §1
Data set [6] can be described thus: Tmax in pigeon at 30 mg/kg, po by naive pooling approach. On the set-up: dose 30 mg/kg, route oral. Format: ADME, organism-based. As to conditions: columba livia, in vivo. In a few lines: as §1
Data set [7] can be described thus: Cmax in pigeon at 30 mg/kg, po by naive pooling approach. As to conditions: columba livia, in vivo. Format: ADME, organism-based. On the set-up: dose 30 mg/kg, route oral. In a few lines:
as §1

The nature of data set [8]: Volume of distribution in central compartment in pigeon at 30 mg/kg, iv. The format is ADME, organism-based. Details: dose 30 mg/kg, route intravenous. As to conditions: columba livia, in vivo. The method in brief:
as §1

The nature of data set [9]: Oral bioavailability in pigeon at 30 mg/kg, po. Format: ADME, organism-based. As to conditions: columba livia, in vivo. In a few lines:
as §1

Data set [10] in a line: Plasma protein binding in pigeon at 10 ug/ml. The format is ADME, cell-free. As to conditions: columba livia, read-out: PPB (converted). In a few lines:
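Ultrafiltration through a 30K membrane, free drug in the ultrafiltrate measured by HPLC. Bound drug taken as total minus free.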

For data set [11], the system named is Salmonella typhimurium. In words: Antimicrobial activity against Salmonella enterica subsp. enterica serovar Typhimurium PT99/DAB69 at 2 ug/ml after 16 hrs. The format is functional. The method in brief: (§2)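 Killing curve in Mueller-Hinton broth inoculated with 5 × 10^5 CFU of the strain (grown in LB, 37°C, 16 h, static). […] Tenfold dilutions plated onto Mueller-Hinton agar at several time points after inoculation; the decrease in log10 CFU is read at 16 h.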

Data set [12] deals with Salmonella typhimurium. In words: Antimicrobial activity against Salmonella enterica subsp. enterica serovar Typhimurium PT99/DAB69 at 4 ug/ml after 16 hrs. The format is functional. The method in brief:
as §2

Data set [13] concerns Salmonella typhimurium. In words: Antimicrobial activity against Salmonella enterica subsp. enterica serovar Typhimurium PT99/DAB69 in pigeon kidney assessed as decrease in bacterial count relative to untreated control. The format is functional, organism-based. The method in brief: (§3)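 Homing pigeons, 10 per group, housed individually. Crop inoculation with 10^8 CFU in 1 ml PBS. […] Tissue CFU per gram counted by plating tenfold dilutions on brilliant green agar, with enrichment in buffered peptone water and tetrathionate broth if direct plating was negative.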

For data set [14], the system named is Salmonella typhimurium. In words: Antimicrobial activity against Salmonella enterica subsp. enterica serovar Typhimurium PT99/DAB69 in pigeon spleen assessed as decrease in bacterial count relative to untreated control. The format is functional, organism-based. The method in brief:
as §3

In the next data set the test system is Columba livia. In words: Drug uptake in Salmonella enterica subsp. enterica serovar Typhimurium PT99/DAB69 infected pigeon at 26 to 45 mg/kg. As to conditions: in vivo. The format is ADME, organism-based. Details: dose 26-45 mg/kg.
Data set [15] can be described thus: in vivo. As to conditions: columba livia, plasma, iv, 30 mg/kg.
A short description of data set [16]: in vivo. As to conditions: columba livia, plasma, po, 30 mg/kg.
Data set [17] is described as follows: in vivo. As to conditions: columba livia, plasma, iv, 30 mg/kg. The source holds these as a separate data set.
A short description of data set [18]: in vivo. As to conditions: columba livia, plasma, po, 30 mg/kg. This is another data set of the same source.

By Vd is commonly meant the apparent volume that relates the amount in the body to the concentration in plasma or blood. By half-life is commonly meant how long it takes for the measured level to halve. Read a low half-life as fast loss. The term bioavailability denotes the share of a dose that reaches the circulation, judged against a reference dose that is usually intravenous. A low value points to poor availability. By Tmax is commonly meant the time from dosing to the highest level. In general, Cmax refers to the maximum level reached in the sampled fluid or tissue. As a reminder, the AUC(0-inf) is the area under the concentration-time curve extrapolated to infinity.

`CS(=O)(=O)c1ccc([C@@H](O)[C@@H](CF)NC(=O)C(Cl)Cl)cc1` [FLORFENICOL]: the Vd in [1] was 2.02 L/kg; in data set [8], 0.88 L/kg. In addition, the MRT in [2] was 1.43 h. Moreover, the half-life in data set [3] is 1.73 h; in data set [4], 2.69 h. Further, the bioavailability in [5] is 58.5%; in data set [9], 60%. Moreover, the Tmax in data set [6] was determined as 0.69 h. For the same compound, the highest level in [7] (Cmax) was 5100 ng/mL. Moreover, the fraction unbound at 10 ug/ml in data set [10] was 0.288. Also, the log10cfu in the data set on Salmonella typhimurium [11] stood at 1; in the data set with Salmonella typhimurium [12], 2. Moreover, the result with Salmonella typhimurium [13] and in the data set on Salmonella typhimurium [14] was inactive. Moreover, the Drug uptake in the data set on Columba livia is 35 mg/kg. Also, the total exposure AUC(0-inf) worked out at 21300 ng·h/mL in “in vivo [15]”, 12500 ng·h/mL in the data set “in vivo [16]”, 22700 ng·h/mL in the data set “in vivo [17]” and 13100 ng·h/mL in “in vivo [18]”.
